Reference: ChEMBL document CHEMBL2375313, “Synthesis, in vitro antitumor evaluation and DNA-binding study of novel tetrahydroquinolines and some derived tricyclic and tetracyclic ring systems” (Eur J Med Chem, 2013)

Tests used:
Type in all cases: functional
HCT-116 = test: Cytotoxicity against human HCT116 cells assessed as growth inhibition at 10 uM after 48 hrs by sulphorhodamine B assay; settings: HCT-116, 48 h, read-out: GI
How it was run: (§1)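 NCI-60 one-dose screen per the NCI Drug Evaluation Branch protocol. Cells given a single 10 µM concentration with 48 h continuous exposure. Growth estimated by sulphorhodamine B protein assay. Result expressed as percentage growth inhibition relative to untreated growth.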

K562 = test: Cytotoxicity against human K562 cells assessed as growth inhibition at 10 uM after 48 hrs by sulphorhodamine B assay; settings: K562, 48 h, read-out: GI; how it was run: as §1
OVCAR-5 = test: Cytotoxicity against human OVCAR5 cells assessed as growth inhibition at 10 uM after 48 hrs by sulphorhodamine B assay; settings: OVCAR-5, 48 h, read-out: GI; how it was run: as §1
SNB-19 = test: Cytotoxicity against human SNB19 cells assessed as growth inhibition at 10 uM after 48 hrs by sulphorhodamine B assay; settings: SNB-19, 48 h, read-out: GI; how it was run: as §1
Hs-578T = test: Cytotoxicity against human Hs578T cells assessed as growth inhibition at 10 uM after 48 hrs by sulphorhodamine B assay; settings: read-out: GI; how it was run: as §1
SF-295 = test: Cytotoxicity against human SF295 cells assessed as growth inhibition at 10 uM after 48 hrs by sulphorhodamine B assay; settings: SF-295, 48 h, read-out: GI; how it was run: as §1
NCI/ADR-RES = test: Cytotoxicity against human NCI/ADR-RES cells assessed as growth inhibition at 10 uM after 48 hrs by sulphorhodamine B assay; settings: read-out: GI; how it was run: as §1
A549 = test: Cytotoxicity against human A549 cells assessed as growth inhibition at 10 uM after 48 hrs by sulphorhodamine B assay; settings: A549, 48 h, read-out: GI; how it was run: as §1
SNB-75 = test: Cytotoxicity against human SNB75 cells assessed as growth inhibition at 10 uM after 48 hrs by sulphorhodamine B assay; settings: SNB-75, 48 h, read-out: GI; how it was run: as §1
SK-OV-3 = test: Cytotoxicity against human SKOV3 cells assessed as growth inhibition at 10 uM after 48 hrs by sulphorhodamine B assay; settings: SK-OV-3, 48 h, read-out: GI; how it was run: as §1
NCI-H522 = test: Cytotoxicity against human NCI-H522 cells assessed as growth inhibition at 10 uM after 48 hrs by sulphorhodamine B assay; settings: NCI-H522, 48 h, read-out: GI; how it was run: as §1
T47D = test: Cytotoxicity against human T47D cells assessed as growth inhibition at 10 uM after 48 hrs by sulphorhodamine B assay; settings: read-out: GI; how it was run: as §1
SK-MEL-2 = test: Cytotoxicity against human SK-MEL-2 cells assessed as growth inhibition at 10 uM after 48 hrs by sulphorhodamine B assay; settings: SK-MEL-2, 48 h, read-out: GI; how it was run: as §1
DU-145 = test: Cytotoxicity against human DU145 cells assessed as growth inhibition at 10 uM after 48 hrs by sulphorhodamine B assay; settings: DU-145, 48 h, read-out: GI; how it was run: as §1
CCRF-CEM = test: Cytotoxicity against human CCRF-CEM cells assessed as growth inhibition at 10 uM after 48 hrs by sulphorhodamine B assay; settings: read-out: GI; how it was run: as §1
MDA-MB-468 = test: Cytotoxicity against human MDA-MB-468 cells assessed as growth inhibition at 10 uM after 48 hrs by sulphorhodamine B assay; settings: MDA-MB-468, 48 h, read-out: GI; how it was run: as §1
IGROV-1 = test: Cytotoxicity against human IGROV1 cells assessed as growth inhibition at 10 uM after 48 hrs by sulphorhodamine B assay; settings: IGROV-1, 48 h, read-out: GI; how it was run: as §1
SK-MEL-5 = test: Cytotoxicity against human SK-MEL-5 cells assessed as growth inhibition at 10 uM after 48 hrs by sulphorhodamine B assay; settings: SK-MEL-5, 48 h, read-out: GI; how it was run: as §1
NCI-H23 = test: Cytotoxicity against human NCI-H23 cells assessed as growth inhibition at 10 uM after 48 hrs by sulphorhodamine B assay; settings: NCI-H23, 48 h, read-out: GI; how it was run: as §1
UACC-62 = test: Cytotoxicity against human UACC62 cells assessed as growth inhibition at 10 uM after 48 hrs by sulphorhodamine B assay; settings: UACC-62, 48 h, read-out: GI; how it was run: as §1
MDA-MB-435 = test: Cytotoxicity against human MDA-MB-435 cells assessed as growth inhibition at 10 uM after 48 hrs by sulphorhodamine B assay; settings: MDA-MB-435, 48 h, read-out: GI; how it was run: as §1
RXF 393 = test: Cytotoxicity against human RXF393 cells assessed as growth inhibition at 10 uM after 48 hrs by sulphorhodamine B assay; settings: RXF 393, 48 h, read-out: GI; how it was run: as §1
CAKI-1 = test: Cytotoxicity against human Caki1 cells assessed as growth inhibition at 10 uM after 48 hrs by sulphorhodamine B assay; settings: CAKI-1, 48 h, read-out: GI; how it was run: as §1
U-251 = test: Cytotoxicity against human U251 cells assessed as growth inhibition at 10 uM after 48 hrs by sulphorhodamine B assay; settings: U-251, 48 h, read-out: GI; how it was run: as §1
UO-31 = test: Cytotoxicity against human UO31 cells assessed as growth inhibition at 10 uM after 48 hrs by sulphorhodamine B assay; settings: UO-31, 48 h, read-out: GI; how it was run: as §1
SR = test: Cytotoxicity against human SR cells assessed as growth inhibition at 10 uM after 48 hrs by sulphorhodamine B assay; settings: read-out: GI; how it was run: as §1
OVCAR-4 = test: Cytotoxicity against human OVCAR4 cells assessed as growth inhibition at 10 uM after 48 hrs by sulphorhodamine B assay; settings: OVCAR-4, 48 h, read-out: GI; how it was run: as §1
LOX IMVI = test: Cytotoxicity against human LOXIMVI cells assessed as growth inhibition at 10 uM after 48 hrs by sulphorhodamine B assay; settings: read-out: GI; how it was run: as §1
RPMI-8226 = test: Cytotoxicity against human RPMI8226 cells assessed as growth inhibition at 10 uM after 48 hrs by sulphorhodamine B assay; settings: RPMI-8226, 48 h, read-out: GI; how it was run: as §1
SF-268 = test: Cytotoxicity against human SF268 cells assessed as growth inhibition at 10 uM after 48 hrs by sulphorhodamine B assay; settings: SF-268, 48 h, read-out: GI; how it was run: as §1
[1] = Cytotoxicity against human EKVX cells assessed as growth inhibition at 10 uM after 48 hrs by sulphorhodamine B assay; settings: read-out: GI; how it was run: as §1
HCT-15 = test: Cytotoxicity against human HCT15 cells assessed as growth inhibition at 10 uM after 48 hrs by sulphorhodamine B assay; settings: HCT-15, 48 h, read-out: GI; how it was run: as §1
A498 = test: Cytotoxicity against human A498 cells assessed as growth inhibition at 10 uM after 48 hrs by sulphorhodamine B assay; settings: A498, 48 h, read-out: GI; how it was run: as §1
MOLT-4 = test: Cytotoxicity against human MOLT4 cells assessed as growth inhibition at 10 uM after 48 hrs by sulphorhodamine B assay; settings: MOLT-4, 48 h, read-out: GI; how it was run: as §1
ACHN = test: Cytotoxicity against human ACHN cells assessed as growth inhibition at 10 uM after 48 hrs by sulphorhodamine B assay; settings: read-out: GI; how it was run: as §1
PC-3 = test: Cytotoxicity against human PC3 cells assessed as growth inhibition at 10 uM after 48 hrs by sulphorhodamine B assay; settings: PC-3, 48 h, read-out: GI; how it was run: as §1
MCF7 = test: Cytotoxicity against human MCF7 cells assessed as growth inhibition at 10 uM after 48 hrs by sulphorhodamine B assay; settings: MCF7, 48 h, read-out: GI; how it was run: as §1
HOP-92 = test: Cytotoxicity against human HOP92 cells assessed as growth inhibition at 10 uM after 48 hrs by sulphorhodamine B assay; settings: HOP-92, 48 h, read-out: GI; how it was run: as §1
M14 = test: Cytotoxicity against human M14 cells assessed as growth inhibition at 10 uM after 48 hrs by sulphorhodamine B assay; settings: M14, 48 h, read-out: GI; how it was run: as §1
HL-60(TB) = test: Cytotoxicity against human HL-60(TB) cells assessed as growth inhibition at 10 uM after 48 hrs by sulphorhodamine B assay; settings: HL-60, 48 h, read-out: GI
How it was run: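 NCI-60 one-dose primary screen run to the Drug Evaluation Branch protocol. Cells are exposed to a single 10 µM concentration for 48 h continuously, and growth is read by SRB protein assay. Data are reported as percent growth of treated cells, expressed as % growth inhibition.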

HT-29 = test: Cytotoxicity against human HT-29 cells assessed as growth inhibition at 10 uM after 48 hrs by sulphorhodamine B assay; settings: HT-29, 48 h, read-out: GI; how it was run: as §1

COc1ccc(-c2c3c(nc4nc[nH]c(=O)c24)C(C)CCC3)cc1 (stereo unspecified)
inhibition of growth at 10 µM (HCT-116): < 10%
inhibition of growth at 10 µM (K562): < 10%
inhibition of growth at 10 µM (OVCAR-5): < 10%
inhibition of growth at 10 µM (SNB-19): < 10%
inhibition of growth at 10 µM (Hs-578T): < 10%
inhibition of growth at 10 µM (SF-295): < 10%
inhibition of growth at 10 µM (NCI/ADR-RES): 20%
inhibition of growth at 10 µM (A549): < 10%
inhibition of growth at 10 µM (SNB-75): 34.3%
inhibition of growth at 10 µM (SK-OV-3): < 10%
inhibition of growth at 10 µM (NCI-H522): 20.8%
inhibition of growth at 10 µM (T47D): < 10%
inhibition of growth at 10 µM (SK-MEL-2): < 10%
inhibition of growth at 10 µM (DU-145): < 10%
inhibition of growth at 10 µM (CCRF-CEM): < 10%
inhibition of growth at 10 µM (MDA-MB-468): 21.5%
inhibition of growth at 10 µM (IGROV-1): < 10%
inhibition of growth at 10 µM (SK-MEL-5): < 10%
inhibition of growth at 10 µM (NCI-H23): 13.8%
inhibition of growth at 10 µM (UACC-62): < 10%
inhibition of growth at 10 µM (MDA-MB-435): < 10%
inhibition of growth at 10 µM (RXF 393): < 10%
inhibition of growth at 10 µM (CAKI-1): < 10%
inhibition of growth at 10 µM (U-251): 19%
inhibition of growth at 10 µM (UO-31): < 10%
inhibition of growth at 10 µM (SR): < 10%
inhibition of growth at 10 µM (OVCAR-4): < 10%
inhibition of growth at 10 µM (LOX IMVI): < 10%
inhibition of growth at 10 µM (RPMI-8226): < 10%
inhibition of growth at 10 µM (SF-268): < 10%
inhibition of growth at 10 µM [1]: < 10%
inhibition of growth at 10 µM (HCT-15): 13.7%
inhibition of growth at 10 µM (A498): < 10%
inhibition of growth at 10 µM (MOLT-4): < 10%
inhibition of growth at 10 µM (ACHN): < 10%
inhibition of growth at 10 µM (PC-3): < 10%
inhibition of growth at 10 µM (MCF7): < 10%
inhibition of growth at 10 µM (HOP-92): < 10%
inhibition of growth at 10 µM (M14): < 10%
inhibition of growth at 10 µM (HL-60(TB)): < 10%
inhibition of growth at 10 µM (HT-29): < 10%
